Measured values published in paper PMC3705663 (The Indian Journal of Medical Research, 2013).

Columns and labels:
[1] = system: HIV-1 NL4.3; assay: Inhibition of HIV infection in TZM-bl cells-based assay; assay type: cell-based
In short: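 TZM-bl cells (HeLa-derived, CD4/CCR5/CXCR4, LTR-driven luciferase) were seeded at 4 × 10^4/well overnight. HIV-1 NL4.3 (MOI 0.05) was pretreated with test compound for 1 h at 37°C, added to cells in duplicate for 4 h, then washed off with cold PBS. Cells were cultured 48 h in fresh medium with compound, lysed by freeze-thaw and read for luciferase. AZT served as positive control. % inhibition was taken versus untreated infected cells; IC50 by nonlinear fit.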

[2] = system: HIV integrase; settings: previous study; cited from earlier work
[3] = biological target: HIV-1 integrase (Human immunodeficiency virus type 1 group M subtype B, UniProt P04585); assay: Integrase assay; assay type: biochemical; settings: tested upto 50 μg/ml; positive control sodium azide; data not shown
In short: (§1)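 Enzyme inhibition was measured with a commercial kit for each enzyme, following the manufacturer's instructions. Inhibition values are mean ± SEM of three independent experiments.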

[4] = system: HIV; settings: from other plant sources; cited from earlier work
[5] = biological target: HIV-1 protease (Human immunodeficiency virus type 1 group M subtype B, UniProt P04585); assay: Protease assay; assay type: biochemical; settings: reference control saquinavir 1 μM
In short: as §1

[6] = system: HIV-1 NL4.3; assay: Inhibition of HIV infection in CEM-GFP cells-based assay; assay type: cell-based
In short: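 CEM-GFP cells (CD4+ T-lymphocytic line, GFP under HIV-1 LTR) were infected with HIV-1 NL4.3 at MOI 0.05. They were then plated at 2.0 × 10^5/well with varying test compound concentrations for up to 8 days. AZT served as positive control and solvents as negative controls. Cell lysates were read for GFP fluorescence (ex 485/em 520 nm). % inhibition was taken versus untreated infected cells, and IC50 was obtained by nonlinear curve fitting.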

[7] = biological target: HIV-1 RT (Human immunodeficiency virus type 1 group M subtype B, UniProt P04585); assay: Reverse transcriptase assay; assay type: biochemical; settings: reference control nevirapine 1 μM
In short: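 HIV-1 reverse transcriptase inhibition was measured with a commercial RT assay kit following the manufacturer's protocol. Data are mean ± SEM of three independent experiments.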

Row | inhibition of HIV-1 integrase activity (in words) [3] | inhibition of HIV-1 protease activity (in words) ([5]; listed as ellagic acid) | inhibition of HIV-1 protease activity (in words) ([5]; listed as ellagic acid (compound G)) | inhibition of HIV-1 RT activity (in words) [7] | Compound | anti-HIV activity (in words) [1] | HIV integrase inhibitory activity (in words) [2] | anti-HIV activity (in words) [4] | anti-HIV activity (in words) [6]
1 | did not show any significant inhibition | inhibited the HIV-1 protease activity | dose-dependent inhibition |  | O=c1oc2c(O)c(O)cc3c(=O)oc4c(O)c(O)cc1c4c23 [Ellagic acid (G), ellagic acid] | consistent anti-HIV activity | shown to have HIV integrase inhibitory activity | reported for their anti-HIV activity | consistent anti-HIV activity
2 | did not show any significant inhibition |  |  | dose dependent inhibition | O=C(O)c1cc(O)c(O)c(O)c1 [Gallic acid (F), gallic acid] | potent anti-HIV activity |  | reported for their anti-HIV activity | potent anti-HIV activity
3 |  |  |  |  | C[C@@H]1O[C@@H](OC[C@H]2O[C@@H](Oc3c(-c4ccc(O)c(O)c4)oc4cc(O)cc(O)c4c3=O)[C@H](O)[C@@H](O)[C@@H]2O)[C@H](O)[C@H](O)[C@H]1O [Rutin (E), rutin] | did not show any significant anti-HIV activity |  |  | did not show any significant anti-HIV activity
